Tests used:
[1] = test system: parental and 5-FU-resistant SW480 cell lines; assay: Spheroid growth of parental and 5-FU-resistant SW480 lines; type: cell-based, human; conditions: spheroids
Summary of the method: (§1)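 SW480 cells were seeded on solidified Matrigel in RPMI-1640 spheroid medium containing 20 ng/mL EGF, 20 ng/mL FGF, heparin, N-2 supplement and penicillin/streptomycin. Seeding was 1,000 cells/well (96-well) or 5,000 cells/well (24-well). Test compound was added in medium and cultures were grown 7 days at 37 °C with 5% CO2. Spheroids were imaged by phase contrast (some stained with crystal violet), and small objects excluded before area analysis.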

[2] = molecular target: T1, ALDH1B1 (Homo sapiens, UniProt P30837); assay: ALDEFLUOR assay, ALDH1B1 transiently expressed in ALDH1A3-/- A375 cells; type: cell-based; conditions: flow cytometry
T1 sequence (P30837 18-517): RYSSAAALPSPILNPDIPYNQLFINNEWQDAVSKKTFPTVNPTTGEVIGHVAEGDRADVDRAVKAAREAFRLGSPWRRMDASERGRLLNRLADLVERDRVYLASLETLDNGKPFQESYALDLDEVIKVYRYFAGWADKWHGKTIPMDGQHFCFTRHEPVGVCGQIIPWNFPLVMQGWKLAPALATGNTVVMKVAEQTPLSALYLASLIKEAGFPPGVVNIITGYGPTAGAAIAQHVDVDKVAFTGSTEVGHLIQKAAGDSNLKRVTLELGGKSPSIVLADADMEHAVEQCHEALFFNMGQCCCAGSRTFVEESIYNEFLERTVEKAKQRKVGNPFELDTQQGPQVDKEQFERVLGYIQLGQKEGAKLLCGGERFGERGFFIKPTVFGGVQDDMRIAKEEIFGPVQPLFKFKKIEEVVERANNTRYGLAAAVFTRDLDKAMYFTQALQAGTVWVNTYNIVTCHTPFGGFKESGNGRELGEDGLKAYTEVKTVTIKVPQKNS
Summary of the method: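 ALDH1A3-knockout A375 cells were grown 24 h, then transfected with empty pCMV6, pCMV6-GFP (to estimate transfection efficiency) or pCMV6-ALDH1B1. Medium was changed at 24 h and cells grown another 24 h. Trypsinized cells in ALDEFLUOR buffer were exposed to test compound for 15 min at 37 °C with 5% CO2, then to ALDEFLUOR reagent for 30 min. Live single cells (DAPI gating) were analysed by flow cytometry; read-out is % of cells outside the negative-control gate (ALDEFLUOR vs SSC-A).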

[3] = molecular target: T2, endogenous ALDH1B1 in live SW480 cells (Homo sapiens, UniProt P30837); assay: Cellular thermal shift assay; type: binding; conditions: 10 µM, 1 hour
T2 sequence (P30837 18-517): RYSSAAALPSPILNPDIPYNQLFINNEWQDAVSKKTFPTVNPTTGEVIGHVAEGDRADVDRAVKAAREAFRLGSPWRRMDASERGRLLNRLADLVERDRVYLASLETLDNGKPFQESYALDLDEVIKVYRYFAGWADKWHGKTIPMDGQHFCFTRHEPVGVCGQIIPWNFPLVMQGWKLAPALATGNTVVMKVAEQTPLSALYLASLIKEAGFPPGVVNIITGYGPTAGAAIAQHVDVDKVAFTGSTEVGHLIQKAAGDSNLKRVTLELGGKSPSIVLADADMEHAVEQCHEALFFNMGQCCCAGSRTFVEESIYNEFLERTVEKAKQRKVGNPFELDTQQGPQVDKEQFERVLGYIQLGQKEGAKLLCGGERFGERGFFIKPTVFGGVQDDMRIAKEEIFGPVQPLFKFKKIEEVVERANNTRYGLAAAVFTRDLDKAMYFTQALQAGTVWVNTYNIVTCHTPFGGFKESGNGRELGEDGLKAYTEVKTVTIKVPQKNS
Summary of the method: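 SW480 cells were grown in 15-cm dishes, trypsinized at about 80% confluence, and kept live in the incubator for 1 h. Cells were then pelleted at 480 x g for 5 min, washed with PBS and resuspended in PBS with protease inhibitors. Total protein per lane was checked on stain-free gels alongside immunoblotting of ALDH1B1.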

[4] = test system: SW480 cells; assay: Thermal proteome profiling; type: binding, human; conditions: 2 µM, 1 hour; cutoffs ΔTm ≥ 1.5 °C and P < 0.05
[5] = test system: colorectal tumor PDO lines; assay: Patient-derived organoid viability; type: cell-based, human; conditions: seven days treatment; CTO1-CTO4
Summary of the method: (§2)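 Organoids (wild-type colon or colorectal tumour) were dissociated with TrypLE plus 10 µM Y-27632. They were plated as 10-µL BME-2 domes at 1,000 cells/µL in WENR medium with 10 µM Y-27632 and 2.5 µM CHIR99021, and grown 3–5 days. Test compound at varying concentrations in WENR was then given for 7 days. Viability was read as resazurin metabolism with 10% Alamar Blue: 4 h for tumour PDOs, 6 h for wild-type PDOs, at 37 °C in the dark.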

[6] = test system: wild-type colon PDOs; assay: Patient-derived organoid viability; type: cell-based, human; conditions: seven days treatment; compared with tumor PDOs
Summary of the method: as §2

[7] = test system: ALDH1B1 variants (E124G/N457G and V173I/N457G); assay: Inhibitor resistance of ALDH1B1 mutants; type: biochemical, human
Summary of the method: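 A375 ALDH1A3-knockout cells were transfected (3:1 DNA:FuGENE HD) with wild-type or mutant pCMV6-ALDH1B1 and grown 48 h. Cells in ALDEFLUOR buffer received ALDEFLUOR reagent. Within 10 s, aliquots were moved to tubes holding DMSO, DEAB (1.5 mM stock in EtOH) or test compound (100 µM or 10 µM stocks in DMSO). Tubes were incubated 30 min at 37 °C, cells pelleted, and analysed by flow cytometry.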

[8] = test system: E124G/N457G mutant-expressing cells; type: cell-based, human
Summary of the method: as §1

[9] = molecular target: T3, ALDH1B1 (aldehyde dehydrogenase 1B1), human recombinant, mitochondria-targeting sequence removed (human), P30837; assay: crystal structure; conditions: remark: other sources report otherwise
T3 chain: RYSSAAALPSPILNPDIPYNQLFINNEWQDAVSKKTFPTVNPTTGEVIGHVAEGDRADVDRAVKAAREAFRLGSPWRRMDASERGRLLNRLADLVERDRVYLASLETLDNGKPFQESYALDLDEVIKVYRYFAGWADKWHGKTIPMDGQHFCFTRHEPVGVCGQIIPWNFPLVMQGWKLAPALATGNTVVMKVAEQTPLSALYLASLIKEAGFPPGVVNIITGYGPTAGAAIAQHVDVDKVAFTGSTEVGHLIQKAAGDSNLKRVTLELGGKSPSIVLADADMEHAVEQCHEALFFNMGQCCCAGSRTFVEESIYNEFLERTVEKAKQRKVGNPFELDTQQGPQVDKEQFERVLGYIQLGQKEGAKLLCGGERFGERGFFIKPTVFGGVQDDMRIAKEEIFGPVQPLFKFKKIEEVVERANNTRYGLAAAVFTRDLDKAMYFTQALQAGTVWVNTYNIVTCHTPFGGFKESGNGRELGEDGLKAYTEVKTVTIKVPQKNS

## O=c1[nH]cc(F)c(=O)[nH]1 [5-FU]
[1]
  loss of sensitivity of 5-FU-resistant SW480 line versus parental line: approximately 20 fold

## CCN(CC)c1ccc(C=O)cc1 [DEAB, N,N-diethylaminobenzaldehyde]
[2]
  cellular ALDH1B1 activity (ALDEFLUOR signal): abrogated

## COc1cc(Cl)ccc1C1=CN(c2ccc(-c3ccccc3OC)cc2)C2=NCCCN12.O=CO [IGUANA-1]
[3]
  thermal stabilization of ALDH1B1: stabilizes endogenous ALDH1B1
[4]
  inhibitor-dependent change in thermal stability (ΔTm), proteome-wide: largest inhibitor-dependent increase in thermal stability
[5]
  growth of colorectal adenocarcinoma PDOs: inhibit the growth of each line
[6]
  sensitivity of wild-type colon PDOs: less sensitive
[7]
  inhibitor sensitivity of ALDH1B1 variants: markedly reduced inhibitor sensitivity
[8]
  resistance of mutant-expressing spheroid cultures versus wild-type ALDH1B1: more resistant

B1: ALDH1B1 (aldehyde dehydrogenase 1B1), human recombinant, mitochondria-targeting sequence removed, P30837 18-517 (enzyme)
chain: RYSSAAALPSPILNPDIPYNQLFINNEWQDAVSKKTFPTVNPTTGEVIGHVAEGDRADVDRAVKAAREAFRLGSPWRRMDASERGRLLNRLADLVERDRVYLASLETLDNGKPFQESYALDLDEVIKVYRYFAGWADKWHGKTIPMDGQHFCFTRHEPVGVCGQIIPWNFPLVMQGWKLAPALATGNTVVMKVAEQTPLSALYLASLIKEAGFPPGVVNIITGYGPTAGAAIAQHVDVDKVAFTGSTEVGHLIQKAAGDSNLKRVTLELGGKSPSIVLADADMEHAVEQCHEALFFNMGQCCCAGSRTFVEESIYNEFLERTVEKAKQRKVGNPFELDTQQGPQVDKEQFERVLGYIQLGQKEGAKLLCGGERFGERGFFIKPTVFGGVQDDMRIAKEEIFGPVQPLFKFKKIEEVVERANNTRYGLAAAVFTRDLDKAMYFTQALQAGTVWVNTYNIVTCHTPFGGFKESGNGRELGEDGLKAYTEVKTVTIKVPQKNS
[9]
  stoichiometry N: 4

From publication PMC9529790 (Nature chemical biology, 2022)
